Experimental data reported in PubChem BioAssay AID1737 (Vanderbilt High Throughput Screening Facility, 2009).
Inconclusive results are not listed. Calls of active or inactive are those of the source.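 The calls were made as follows: active = converged dose curve in at least two of three replicates, even with few points beside the midpoint; inactive = the rest, inconclusive results apart.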

Biological target: Solute carrier family 12 member 5 (Homo sapiens) (UniProt Q9H2X9)
Assay: KCC2 cotransporter modulators, thallium uptake, dose response, cell-based, HEK293-KCC2, thallium flux, FluoZin2, sodium-free, assay 3 (AID 1737)
Conditions: HEK293-KCC2, thallium flux FluoZin2 fluorescence, Na-free
Summary of the method: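 System: KCC2-expressing HEK cells; measured by: FluoZin2 fluorescence, 480/540 nm; also added: thallium sulfate stimulus; repeats: triplicate wells per dose, each replicate fitted separately; compound: 11 doses, 3-fold steps, 30 µM top; control set: bumetanide as positive control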

Sequence of Solute carrier family 12 member 5 (Homo sapiens) (Q9H2X9 whole entry, looked up): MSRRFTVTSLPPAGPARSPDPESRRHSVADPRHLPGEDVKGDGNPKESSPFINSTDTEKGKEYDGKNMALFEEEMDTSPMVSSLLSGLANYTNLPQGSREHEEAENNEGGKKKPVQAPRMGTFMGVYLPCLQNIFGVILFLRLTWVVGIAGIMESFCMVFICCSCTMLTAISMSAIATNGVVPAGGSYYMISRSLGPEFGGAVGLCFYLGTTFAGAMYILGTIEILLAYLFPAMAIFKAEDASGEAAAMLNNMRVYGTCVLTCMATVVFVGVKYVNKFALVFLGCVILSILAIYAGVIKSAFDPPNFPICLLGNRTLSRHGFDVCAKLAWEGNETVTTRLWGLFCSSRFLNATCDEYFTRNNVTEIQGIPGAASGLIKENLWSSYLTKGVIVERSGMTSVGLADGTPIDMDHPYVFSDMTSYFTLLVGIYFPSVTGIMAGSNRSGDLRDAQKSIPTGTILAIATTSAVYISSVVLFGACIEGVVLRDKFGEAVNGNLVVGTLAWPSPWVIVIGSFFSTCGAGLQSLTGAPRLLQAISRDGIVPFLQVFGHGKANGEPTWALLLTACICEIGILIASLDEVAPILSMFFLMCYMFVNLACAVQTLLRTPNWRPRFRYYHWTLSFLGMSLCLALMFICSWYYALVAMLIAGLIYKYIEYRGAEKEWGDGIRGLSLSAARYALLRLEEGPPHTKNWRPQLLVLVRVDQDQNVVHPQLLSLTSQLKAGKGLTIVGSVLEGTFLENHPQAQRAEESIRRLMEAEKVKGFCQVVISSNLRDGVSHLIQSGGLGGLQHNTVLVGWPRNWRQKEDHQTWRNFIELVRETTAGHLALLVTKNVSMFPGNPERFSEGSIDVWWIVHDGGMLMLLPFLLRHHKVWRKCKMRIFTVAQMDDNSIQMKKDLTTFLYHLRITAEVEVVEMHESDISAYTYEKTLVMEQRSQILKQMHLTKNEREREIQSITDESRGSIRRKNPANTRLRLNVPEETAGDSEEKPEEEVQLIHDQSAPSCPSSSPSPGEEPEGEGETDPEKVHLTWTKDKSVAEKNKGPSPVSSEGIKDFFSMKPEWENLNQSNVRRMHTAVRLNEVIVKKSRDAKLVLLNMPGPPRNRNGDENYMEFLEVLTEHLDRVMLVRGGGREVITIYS

Structure (SMILES) | EC50
Fc1cccc(F)c1/C=N/NC(=S)Nc1cccnc1 | inactive
COc1ccc(-c2nnc(-c3ccc(OCC(C)C)cc3)o2)cc1 | inactive
CCOc1cccc(C(=O)NC(=S)Nc2cccc(C)c2)c1 | inactive
O=[N+]([O-])c1ccc(-c2cn(-c3ccccc3F)c(=S)[nH]2)cc1 | 318 nM
O=C(NC(=S)Nc1ccc2c(c1)OCO2)c1ccc(Cl)cc1 | inactive
CC(=O)c1cccc(NC(=S)NC(=O)c2ccc(C)cc2)c1 | 288 nM
Cc1onc(-c2ccccc2Cl)c1C(=O)NC(=S)Nc1ccc(C(C)C)cc1 | inactive
COc1cccc(/C=c2\s/c(=C/C(=O)c3ccc(C)cc3)[nH]c2=O)c1OC | inactive
NC(=S)N=Nc1c(O)n(Cc2ccccc2)c2ccccc12 | inactive
O=C(NC(=S)Nc1cccc2cccnc12)c1cccs1 | inactive
Cc1ccc(-c2n[nH]c(=S)n2/N=C/C=C\c2ccccc2[N+](=O)[O-])cc1 | inactive
O=[N+]([O-])c1ccccc1/C=C/C=N/n1c(-c2ccc(Cl)cc2)n[nH]c1=S | inactive
O=c1c2ccccc2[nH]c(=S)n1CCN1CCC(=C(c2ccc(F)cc2)c2ccc(F)cc2)CC1 | inactive
COc1ccc(N2C(=S)N=C(Nc3cccc(C)c3)C23CCCCC3)cc1 | 417 nM
